Data published in ChEMBL document CHEMBL1129436, “Novel peptidyl alpha-keto amide inhibitors of calpains and other cysteine proteases” (J Med Chem, 1996).

How the values were obtained:
[1] = biological target: T1, Calpain-1 catalytic subunit (Homo sapiens, UniProt P07384); assay: Inhibition of the cysteine protease human Calpain 1
T1 sequence (P07384 whole entry): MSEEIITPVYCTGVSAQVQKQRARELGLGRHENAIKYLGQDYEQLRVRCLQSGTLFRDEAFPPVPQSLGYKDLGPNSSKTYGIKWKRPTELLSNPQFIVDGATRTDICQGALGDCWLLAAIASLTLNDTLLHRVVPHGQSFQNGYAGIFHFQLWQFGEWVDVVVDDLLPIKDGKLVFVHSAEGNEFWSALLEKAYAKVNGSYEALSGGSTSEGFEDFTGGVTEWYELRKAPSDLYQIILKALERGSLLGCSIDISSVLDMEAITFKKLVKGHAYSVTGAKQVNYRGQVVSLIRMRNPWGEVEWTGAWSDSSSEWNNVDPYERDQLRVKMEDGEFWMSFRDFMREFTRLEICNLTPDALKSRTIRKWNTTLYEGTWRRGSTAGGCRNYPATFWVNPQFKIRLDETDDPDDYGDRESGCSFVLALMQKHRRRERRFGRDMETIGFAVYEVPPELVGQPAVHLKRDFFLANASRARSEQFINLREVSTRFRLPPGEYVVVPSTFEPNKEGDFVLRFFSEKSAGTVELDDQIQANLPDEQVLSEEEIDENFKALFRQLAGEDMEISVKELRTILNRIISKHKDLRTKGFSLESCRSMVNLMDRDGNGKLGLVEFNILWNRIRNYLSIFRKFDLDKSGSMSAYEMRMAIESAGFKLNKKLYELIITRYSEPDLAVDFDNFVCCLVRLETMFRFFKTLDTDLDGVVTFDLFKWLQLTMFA
Summary of the method: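 Calpain assay in 25 mM Tris, pH 8.0, with 10 mM CaCl₂ and 5% DMSO. […] hydrolysis was read as initial velocity (t = 30-60 s) after a 30 s delay, at room temperature. Five or more inhibitor concentrations (not above 2 × K_obs) were used at two fixed substrate levels. Ki came from Dixon plots (1/v vs I) averaged over triplicates.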

[2] = biological target: T2, Cathepsin B (Homo sapiens, UniProt P07858); assay: Inhibition of human cathepsin B
Summary of the method: (§1)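 Bovine or human cathepsin B, assayed in 20 mM sodium acetate, pH 5.2, with 0.5 mM dithiothreitol and 2% DMSO. The two enzyme sources were used interchangeably. Ki was taken from Dixon plots, with triplicate assays plotted as 1/v versus inhibitor concentration.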

[3] = species on record: Rattus norvegicus;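 further: measured as membrane permeability of platelets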
[4] = biological target: Cathepsin B (Bos taurus, UniProt P07688); assay: Inhibition of bovine cathepsin B; summary of the method: as §1
[5] = biological target: T2, Cathepsin B; assay: Compound was evaluated for the inhibition of Cathepsin B; summary of the method: as §1
[6] = biological target: T2, Cathepsin B; assay: Compound was evaluated for the inhibition of Cathepsin B; Gives nonlinear dixon plots; summary of the method: as §1

Ki [1] [nM] | Ki [2] [nM] | Ki [4] [nM] | Ki [5] [µM] | Ki [6] | SMILES | IC [3] [µM]
420 | 890 | – | – | – | CCC(NC(=O)C(CC(C)C)NC(=O)OCc1ccccc1)C(=O)C(=O)NCC1(C)CC(O)CC(C)(C)C1 (centres undefined) | 103
800 | 4500 | – | – | – | CCC(NC(=O)C(CC(C)C)NC(=O)OCc1ccccc1)C(=O)C(=O)NCCO (centres undefined) | 78
330 | 4500 | – | – | – | CCC(NC(=O)C(CC(C)C)NC(=O)OCc1ccccc1)C(=O)C(=O)NCC1CCCO1 (centres undefined) | 22
350 | 3000 | – | – | – | CCCNC(=O)C(=O)C(Cc1ccccc1)NC(=O)C(CC(C)C)NC(=O)OCc1ccccc1 (centres undefined) | 31
– | 200 | – | – | – | CCC(NC(=O)C(CC(C)C)NC(=O)OCc1ccccc1)C(=O)C(=O)NCCCc1ccccc1 (centres undefined) | 100
300 | – | 31 | – | – | CCC(NC(=O)C(CC(C)C)NC(=O)OCc1ccccc1)C(=O)C(=O)NCCc1c[nH]c2ccccc12 (centres undefined) | 180
1100 | 2200 | – | – | – | CC(C)CC(NC(=O)C(c1ccccc1)c1ccccc1)C(=O)NC(Cc1ccccc1)C(=O)C(=O)NCc1ccccn1 (centres undefined) | > 300
– | – | – | 4.6 | – | CC(C)CC(NC(=O)OCc1ccccc1)C(=O)NC(Cc1ccccc1)C(=O)C(=O)NCc1ccccc1 (centres undefined) | > 300
1100 | 6400 | – | – | – | CCC(NC(=O)C(CC(C)C)NC(=O)OCc1ccccc1)C(=O)C(=O)NCc1ccncc1 (centres undefined) | 54
1000 | 2500 | – | – | – | CCC(NC(=O)C(CC(C)C)NC(=O)OCc1ccccc1)C(=O)C(=O)NCCN1CCOCC1 (centres undefined) | 23
250 | 4200 | – | – | – | CCCC(NC(=O)C(CC(C)C)NC(=O)OCc1ccccc1)C(=O)C(=O)NCCCN1CCOCC1 (centres undefined) | 18
140 | 6900 | – | – | – | CCC(NC(=O)C(CC(C)C)NC(=O)OCc1ccccc1)C(=O)C(=O)NCCCN1CCOCC1 (centres undefined) | 45
– | 280 | – | – | – | CCC(NC(=O)C(CC(C)C)NC(=O)OCc1ccccc1)C(=O)C(=O)NCCCCCO (centres undefined) | 54
2300 | 1800 | – | – | – | CCC(NC(=O)C(CC(C)C)NC(=O)OCc1ccccc1)C(=O)C(=O)NCc1cc(OC)cc(OC)c1 (centres undefined) | 30
120 | 13000 | – | – | – | CC(C)CC(NC(=O)OCc1ccccc1)C(=O)NC(Cc1ccccc1)C(=O)C(=O)NCCCN1CCOCC1 (centres undefined) | 54
– | 6000 | – | – | – | CCNC(=O)C(=O)C(Cc1ccccc1)NC(=O)C(CC(C)C)NC(=O)OCc1ccccc1 (centres undefined) | 22
– | 1200 | – | – | – | CCC(NC(=O)C(CC(C)C)NC(=O)OCc1ccccc1)C(=O)C(=O)NCc1cccnc1 (centres undefined) | > 300
640 | 3000 | – | – | – | CCC(NC(=O)C(CC(C)C)NC(=O)OCc1ccccc1)C(=O)C(=O)NCc1ccccn1 (centres undefined) | 110
1100 | 370 | – | – | – | CCC(NC(=O)C(CC(C)C)NC(=O)OCc1ccccc1)C(=O)C(=O)NCC(O)c1ccccc1 (centres undefined) | 69
380 | – | – | – | Non linear Dixon plots | CCC(NC(=O)C(CC(C)C)NC(=O)OCc1ccccc1)C(=O)C(=O)NCCc1ccc(O)cc1 (centres undefined) | 23
– | 2000 | – | – | – | CCC(NC(=O)C(CC(C)C)NC(=O)OCc1ccccc1)C(=O)C(=O)NCCOCCO (centres undefined) | 58
800 | 6000 | – | – | – | CCC(NC(=O)C(CC(C)C)NC(=O)OCc1ccccc1)C(=O)C(=O)NCc1ccco1 (centres undefined) | 58
– | 1300 | – | – | – | CCC(NC(=O)C(CC(C)C)NC(=O)OCc1ccccc1)C(=O)C(=O)NCCc1ccccc1 (centres undefined) | 50
– | 2000 | – | – | – | CCC(NC(=O)C(CC(C)C)NC(=O)OCc1ccccc1)C(=O)C(=O)NCc1ccccc1 (centres undefined) | 30
1300 | 2100 | – | – | – | CC(C)CC(NC(=O)OCc1ccccc1)C(=O)NC(Cc1ccccc1)C(=O)C(=O)NCC(O)c1ccccc1 (centres undefined) | 44
– | 2400 | – | – | – | CCNC(=O)C(=O)C(CC)NC(=O)C(CC(C)C)NC(=O)OCc1ccccc1 (centres undefined) | 100
750 | – | 170 | – | – | CCC(NC(=O)C(CC(C)C)NC(=O)C(c1ccccc1)c1ccccc1)C(=O)C(=O)NCC(O)c1ccccc1 (centres undefined) | 180
– | – | – | 9.3 | – | CC(C)CC(NC(=O)OCc1ccccc1)C(=O)NC(Cc1ccccc1)C(=O)C(=O)NCCc1ccccc1 (centres undefined) | 100
